Measured values collected from several papers.
Protocols differ between the studies behind these lines.

For `CS(=O)(=O)CCNCc1ccc(-c2ccc3ncnc(Nc4ccc(OCc5cccc(F)c5)c(Cl)c4)c3c2)o1`, the AUC was 27300 ng·h/mL (human; serum; oral; 1250 mg; single dose, fed).
`COc1cc(C(=O)NC2CCN(C)CC2)c(F)cc1Nc1ncc(C(F)(F)F)c(Oc2cccc3c2C(=O)N(C)C3)n1` gave an AUC of 16.3 µM·h (human; plasma; oral; 100 mg; multiple doses, once daily, steady state, patients).
With `Cn1c(=O)oc2ccc(-c3ccc(C[C@@H](C#N)NC(=O)[C@@H]4CNCCCO4)cc3)cc21` the AUC was 0.915 µM·h (male human; plasma; oral; 5 mg; single dose, healthy volunteers).
With `OC[C@H]1O[C@@H](c2ccc(Cl)c(Cc3ccc(O[C@H]4CCOC4)cc3)c2)[C@H](O)[C@@H](O)[C@@H]1O` the AUC was 3960 ng·h/mL (male human; plasma; oral; 25 mg; multiple doses, once daily, steady state, healthy volunteers).
For `C[C@@H](c1ccc2nccn2c1)n1nnc2ncc(-c3cnn(C)c3)nc21`, the AUC was 4010 ng·h/mL (human; plasma; oral; 200 mg).
The AUC of `CCOc1ccc(Cc2cc([C@@H]3O[C@H](CO)[C@@H](O)[C@H](O)[C@H]3O)ccc2Cl)cc1` is reported as 493 ng·h/mL (human; plasma; oral; 10 mg; multiple doses, steady state).
With `Cc1ccc(C(=O)N(CCCN)[C@@H](c2oc3cc(Cl)ccc3c(=O)c2Cc2ccccc2)C(C)C)cc1` the AUC was 2520 ng·h/mL (human; plasma; intravenous; 2 mg/m²; single dose, patients, infusion).
`CS(=O)(=O)CCC#N` has an AUC of 723000 ng·h/mL (human; plasma; oral; 1000 mg; multiple doses, once daily).
With `CC(C)(C)OC[C@@H]1C(=O)NCCN1C(=O)C[C@H](N)Cc1cc(F)c(F)cc1F` the AUC was 94.2 ng·h/mL (human; plasma; oral; 5 mg; multiple doses, once daily, steady state).
`NS(=O)(=O)NCCNc1nonc1C(=NO)Nc1ccc(F)c(Br)c1` has an AUC of 1.58 µM·h (human; plasma; oral; 50 mg; multiple doses, once daily, steady state, patients).
